# Measurements gathered from unrelated publications.
# Lines come from different studies, so protocols differ.
# Target: Protein kinase C gamma type (PRKCG, Homo sapiens, UniProt P05129)
SMILES,test,conditions,quantity,result
COc1cc2ncnc(Nc3ccc(Oc4ccccc4)c(C)c3C)c2cc1OC,"enzyme activity, inhibitor",1 µM,inhibition,1%
FC(F)(F)Oc1cccc(-c2cnc3ccc(-c4ccncc4)nn23)c1,"enzyme activity, inhibitor, radiometric",5 µM,activity vs control,76%
COc1cc(Nc2cnc(C#N)c(O[C@H](C)CN(C)C)n2)ncc1-c1cnn(C)c1,"enzyme activity, inhibitor, radiometric",1 µM,remaining activity,90%
CCN(CC)CCNC(=O)c1c(C)[nH]c(/C=C2\C(=O)Nc3ccc(F)cc32)c1C,"enzyme activity, inhibitor",10 µM,inhibition,32%
CC/C(=N\NC(=O)NCc1cccc(O)c1)c1ccc(O)c(C)c1O,"enzyme activity, inhibitor",0.1 µM,inhibition,3.6%
Cc1cc(NC(=O)c2cccc3cc(-c4cccc5[nH]nc(N)c45)ccc23)ccc1F,"enzyme activity, inhibitor",0.1 µM,activity vs control,92%
Cc1ccc(-n2nc(C(C)(C)C)cc2NC(=O)Nc2ccc(OCCN3CCOCC3)c3ccccc23)cc1,"enzyme activity, inhibitor",10 µM,inhibition,7%
O=C(Nc1cnn(-c2csc(C(=O)NC3COC3)c2)c1)Nc1c(F)cccc1Cl,"enzyme activity, inhibitor",5 µM,remaining activity,98.3%
COc1cc(Cl)c(C(=O)N[C@@H](CN[C@H]2CC[C@@H](N)CC2)Cc2ccc(C#N)cc2)cc1-c1ccc(CN[C@H](C)c2ccc(C)cc2)o1,"enzyme activity, inhibitor",1 µM,remaining activity,98%
CN1CC(Oc2cnc(C#N)cc2-c2ccn3nc(NC(=O)C4CC4)cc3c2)C1,"enzyme activity, inhibitor",1 µM,inhibition,1%
Cc1sc(C(=O)NC2COC2)cc1-n1cc(NC(=O)Nc2c(F)cccc2Cl)cn1,"enzyme activity, inhibitor",10 µM,remaining activity,102%
Cc1ccc(C(=O)NCc2ccsc2)cc1C#Cc1cn(C(C)C)c2ncnc(N)c12,"enzyme activity, inhibitor",1 µM,activity vs control,97%
N#CCCc1ccc2c(c1)-c1[nH]c3ccc([N+](=O)[O-])cc3c1CC(=O)N2,cell-free assay,0.5 µM,remaining signal,93.3%
C[C@@H](N)[C@H]1CC[C@H](C(=O)Nc2ccncc2)CC1,"enzyme activity, inhibitor, TR-FRET",10 µM,inhibition,6.8%
CCCOc1ccc(OC)c(F)c1C(=O)c1ccc(C(=O)N[C@@H]2CNC[C@H]2NC(=O)c2ccc3[nH]ncc3c2)cc1,"enzyme activity, inhibitor",10 µM,remaining activity,73%
CC(C)(C)c1nc2c(s1)c1nc(N)ncc1c1ccc(NS(=O)(=O)c3c(F)cccc3F)c(F)c12,"enzyme activity, inhibitor, radiometric",1 µM,remaining activity,103%
